Laboratory results from ChEMBL document CHEMBL1157170, “Novel 5-azaindolocarbazoles as cytotoxic agents and Chk1 inhibitors” (Bioorg Med Chem, 2008).
Activity calls are given as the source filed them. The calls are words filed in the database; no cut-off is given here.

Legend:
L1210 [1] = experiment: Antiproliferative activity against mouse L1210 cells after 48 hrs by microculture tetrazolium assay; type: functional, cell-based; conditions: L1210, 48 h
Outline: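 L1210 cells grown in RPMI 1640 with 10% fetal calf serum, 2 mM L-glutamine, penicillin/streptomycin and 10 mM Hepes (pH 7.4). Exposed for 48 h (four doubling times) to nine serial dilutions, each in triplicate. Read-out was microculture tetrazolium assay. IC50 is the concentration that cut optical density by 50% versus untreated controls.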

[2] = target: T1, Serine/threonine-protein kinase Chk1 (Homo sapiens) (UniProt O14757); experiment: Inhibition of human Chk1 expressed in sf9-baculovirus system at 10 uM
T1 sequence (whole entry): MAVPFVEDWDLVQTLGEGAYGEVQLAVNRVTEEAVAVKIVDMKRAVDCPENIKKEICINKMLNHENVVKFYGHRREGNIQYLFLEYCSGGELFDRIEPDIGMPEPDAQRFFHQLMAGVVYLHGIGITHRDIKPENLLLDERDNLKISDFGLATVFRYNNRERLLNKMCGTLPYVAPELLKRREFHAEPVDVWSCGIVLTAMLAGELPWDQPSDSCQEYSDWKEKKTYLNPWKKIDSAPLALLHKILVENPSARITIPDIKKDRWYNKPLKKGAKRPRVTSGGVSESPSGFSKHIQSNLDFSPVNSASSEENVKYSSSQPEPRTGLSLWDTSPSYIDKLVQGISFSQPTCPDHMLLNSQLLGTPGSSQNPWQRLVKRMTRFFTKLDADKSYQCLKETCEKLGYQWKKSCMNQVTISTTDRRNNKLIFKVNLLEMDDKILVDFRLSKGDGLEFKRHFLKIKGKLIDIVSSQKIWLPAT

[3] = target: T2, Serine/threonine-protein kinase Chk1 (Homo sapiens, UniProt O14757); experiment: Inhibition of human Chk1 expressed in sf9-baculovirus system
T2 sequence (O14757 whole entry): T1 sequence (whole entry)
Outline: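 Kinase was GST-tagged Chk1 purified from extracts of Sf9 cells infected with a GST-Chk1 baculovirus. Assay format followed a published method.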

HT-29 = experiment: Antiproliferative activity against human HT29 cells after 96 hrs by microculture tetrazolium assay; conditions: HT-29, 96 h
L1210 [4] = experiment: Cell cycle arrest in mouse L1210 cells by accumulation at G1 phase at 1 uM after 21 hrs by flow cytometry; type: functional
Outline: (§1)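 L1210 cells at 2.5 × 10⁵ cells/mL incubated 21 h with various compound concentrations. Fixed in 70% ethanol, washed, then stained 30 min in D-PBS containing RNAse and propidium iodide. DNA content analysed by flow cytometry.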

L1210 [5] = experiment: Cell cycle arrest in mouse L1210 cells by accumulation at G2M phase at 1 uM after 21 hrs by flow cytometry; type: functional; outline: as §1
L1210 [6] = experiment: Cell cycle arrest in mouse L1210 cells by accumulation at G2M phase at 5 uM after 21 hrs by flow cytometry; type: functional; outline: as §1
L1210 [7] = experiment: Toxicity against mouse L1210 cells at 20 uM; type: functional, cell-based

IC50 (L1210 [1])	inhibition [2]	IC50 [3]	IC50 (HT-29)	Structure (SMILES)	Activity (L1210 [4])	Activity (L1210 [5])	Activity (L1210 [6])	Activity (L1210 [7])
1.5 µM	90.6%	1.32 µM	7.6 µM	O=C1NC(=O)c2c1c1c3cnccc3[nH]c1c1[nH]c3ccc(OCc4ccccc4)cc3c21	–	–	–	–
80.7 µM	99.1%	0.027 µM	> 100 µM	O=C1NC(=O)c2c1c1c3cnccc3[nH]c1c1[nH]c3ccc(O)cc3c21	–	–	–	–
16.3 µM	17.6%	–	19.5 µM	CN(C)CCN1C(=O)c2c(c3c4cc(OCc5ccccc5)ccc4[nH]c3c3[nH]c4ccncc4c23)C1=O	–	–	–	–
3.3 µM	98.7%	0.014 µM	> 100 µM	O=C1NC(=O)c2c1c1c3ccc(O)cc3[nH]c1c1[nH]c3ccncc3c21	–	–	–	–
0.47 µM	49.4%	–	3.8 µM	CN(C)CCN1C(=O)c2c(c3c4cnccc4[nH]c3c3[nH]c4ccccc4c23)C1=O	–	–	–	–
12.8 µM	51.4%	–	63.7 µM	CN1C(=O)c2c(c3c4ccccc4n([C@@H]4O[C@H](CO)[C@@H](O)[C@H](O)[C@H]4O)c3c3[nH]c4cc[n+](Cc5ccccc5)cc4c23)C1=O	–	–	–	–
0.6 µM	98.6%	5 µM	1.5 µM	O=C1NC(=O)c2c1c1c3ccccc3[nH]c1c1[nH]c3ccncc3c21	60%	–	–	–
0.495 µM	26.7%	–	3.35 µM	CN1C(=O)c2c(c3c4cc5c(cc4[nH]c3c3[nH]c4ccncc4c23)OCO5)C1=O	–	–	–	–
> 100 µM	49%	–	–	CN1C(=O)c2c(c3c4ccccc4n([C@@H]4O[C@H](COCc5ccccc5)[C@@H](OCc5ccccc5)[C@H](OCc5ccccc5)[C@H]4OCc4ccccc4)c3c3[nH]c4ccncc4c23)C1=O	–	–	–	–
11.9 µM	38.5%	–	> 100 µM	CN1C(=O)c2c(c3c4cc(O)ccc4[nH]c3c3[nH]c4ccncc4c23)C1=O	–	–	–	–
0.6 µM	27%	–	2 µM	CN1C(=O)c2c(c3c4cnccc4[nH]c3c3[nH]c4cc(OCc5ccccc5)ccc4c23)C1=O	–	–	–	–
2.6 µM	48.9%	–	50.9 µM	CN(C)CCN1C(=O)c2c(c3c4cc(O)ccc4[nH]c3c3[nH]c4ccncc4c23)C1=O	–	–	–	–
0.195 µM	6.7%	–	1.76 µM	CN(C)CCN1C(=O)c2c(c3c4cc5c(cc4[nH]c3c3[nH]c4ccncc4c23)OCO5)C1=O	–	62%	–	–
1.4 µM	32.7%	–	2.9 µM	CN(C)CCN1C(=O)c2c(c3c4cnccc4[nH]c3c3[nH]c4cc(OCc5ccccc5)ccc4c23)C1=O	–	–	–	–
14.3 µM	46.5%	–	> 100 µM	CC(=O)OC[C@H]1O[C@@H](n2c3ccccc3c3c4c(c5c6c[n+](Cc7ccccc7)ccc6[nH]c5c32)C(=O)N(C)C4=O)[C@H](OC(C)=O)[C@@H](OC(C)=O)[C@@H]1OC(C)=O	–	–	–	–
1.1 µM	95.9%	0.072 µM	32.4 µM	O=C1NC(=O)c2c1c1c3ccc(OCc4ccccc4)cc3[nH]c1c1[nH]c3ccncc3c21	–	–	43%	–
2.7 µM	66.6%	5 µM	16.2 µM	CN1C(=O)c2c(c3c4cnccc4[nH]c3c3[nH]c4cc(O)ccc4c23)C1=O	–	–	–	Active
